Assay results taken from ChEMBL document CHEMBL2029264, “Indole-based fibrates as potential hypolipidemic and antiobesity agents” (J Med Chem, 2012).

Columns and labels:
Format in all cases: functional
[1] = test system: Rattus norvegicus; experiment: Antihyperlipidemic activity in HFD-induced hyperlipidemic Charles Foster rat assessed as decrease in plasma LDL-triglyceride level at 100 mg/kg, po administered for 4 weeks relative to control; set-up: scale not given: the % may be the effect or the level left
Outline: (§1)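 After 4 weeks high-fat feeding plus 4 weeks daily dosing, overnight fast, retro-orbital blood into EDTA tubes. Serum split into VLDL, LDL and HDL by polyanionic precipitation; each fraction assayed for TC, PL, TG and apoprotein (mg/dL plasma). Pooled data from 6 rats/group, mean ± SD, dosed groups compared with high-fat group.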

[2] = test system: Rattus norvegicus; experiment: Antihyperlipidemic activity in HFD-induced hyperlipidemic Charles Foster rat assessed as decrease in plasma VLDL-apoprotein level at 100 mg/kg, po administered for 4 weeks relative to control; set-up: scale not given: the % may be the effect or the level left; outline: as §1
[3] = test system: Rattus norvegicus; experiment: Antihyperlipidemic activity in HFD-induced hyperlipidemic Charles Foster rat assessed as increase in plasma HDL-triglyceride level at 100 mg/kg, po administered for 4 weeks relative to control; outline: as §1
[4] = test system: Rattus norvegicus; experiment: Antihyperlipidemic activity in HFD-induced hyperlipidemic Charles Foster rat assessed as increase in cholic acid excretion in feces at 100 mg/kg/day, po administered for 4 weeks measured after 30 days relative to control
Outline: (§2)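 Rats fed high-fat diet 4 weeks, then diet plus daily dosing 4 weeks. Cholic and deoxycholic acid excreted in feces measured; dosed groups compared with high-fat group, control compared with high-fat group.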

[5] = test system: Rattus norvegicus; experiment: Antihyperlipidemic activity in HFD-induced hyperlipidemic Charles Foster rat assessed as increase in plasma HDL-total cholesterol level at 100 mg/kg, po administered for 4 weeks relative to control; outline: as §1
[6] = test system: Rattus norvegicus; experiment: Antihyperlipidemic activity in HFD-induced hyperlipidemic Charles Foster rat assessed as decrease in plasma LDL-total cholesterol level at 100 mg/kg, po administered for 4 weeks relative to control; set-up: scale not given: the % may be the effect or the level left; outline: as §1
[7] = test system: Rattus norvegicus; experiment: Antihyperlipidemic activity in HFD-induced hyperlipidemic Charles Foster rat assessed as decrease in liver phospholipid level at 100 mg/kg, po administered for 4 weeks relative to control; set-up: scale not given: the % may be the effect or the level left
Outline: (§3)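 Adult male Charles Foster rats (200−225 g), high-fat diet 4 weeks, then diet plus daily dosing 4 more weeks; overnight fast, sacrifice, liver washed in cold 0.15 M KCl and held at 4 °C. Lipids extracted from liver homogenate in CHCl3/CH3OH (2:1 v/v), TC, PL and TG read in mg/g; pooled data from 6 rats/group, mean ± SD.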

[8] = test system: Rattus norvegicus; experiment: Antihyperlipidemic activity in HFD-induced hyperlipidemic Charles Foster rat assessed as decrease in serum triglyceride level at 100 mg/kg, po administered for 4 weeks relative to control; set-up: scale not given: the % may be the effect or the level left
Outline: (§4)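 Male Charles Foster rats (200−225 g): high-fat diet 4 weeks, then diet plus daily dosing 4 weeks. Overnight fast, retro-orbital blood in EDTA (3 mg/mL blood), centrifuged to serum. TC, PL, TG in mg/dL; LCAT as nmol cholesterol released/h/L plasma. Mean ± SD; dosed groups compared with high-fat group, P by significance levels.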

[9] = test system: Rattus norvegicus; experiment: Antihyperlipidemic activity in HFD-induced hyperlipidemic Charles Foster rat assessed as decrease in serum total cholesterol level at 100 mg/kg, po administered for 4 weeks relative to control; set-up: scale not given: the % may be the effect or the level left; outline: as §4
[10] = test system: Rattus norvegicus; experiment: Antihyperlipidemic activity in HFD-induced hyperlipidemic Charles Foster rat assessed as decrease in plasma VLDL-phospholipid level at 100 mg/kg, po administered for 4 weeks relative to control; set-up: scale not given: the % may be the effect or the level left; outline: as §1
[11] = test system: Rattus norvegicus; experiment: Antihyperlipidemic activity in HFD-induced hyperlipidemic Charles Foster rat assessed as increase in plasma HDL-apoprotein level at 100 mg/kg, po administered for 4 weeks relative to control; outline: as §1
[12] = test system: Rattus norvegicus; experiment: Antihyperlipidemic activity in HFD-induced hyperlipidemic Charles Foster rat assessed as decrease in plasma LDL-apoprotein level at 100 mg/kg, po administered for 4 weeks relative to control; set-up: scale not given: the % may be the effect or the level left; outline: as §1
[13] = test system: Rattus norvegicus; experiment: Antihyperlipidemic activity in HFD-induced hyperlipidemic Charles Foster rat assessed as decrease in plasma LDL-phospholipid level at 100 mg/kg, po administered for 4 weeks relative to control; set-up: scale not given: the % may be the effect or the level left; outline: as §1
[14] = test system: Rattus norvegicus; experiment: Antihyperlipidemic activity in HFD-induced hyperlipidemic Charles Foster rat assessed as increase in plasma HDL-phospholipid level at 100 mg/kg, po administered for 4 weeks relative to control; outline: as §1
[15] = test system: Rattus norvegicus; experiment: Antihyperlipidemic activity in HFD-induced hyperlipidemic Charles Foster rat assessed as increase in serum LCAT enzyme level at 100 mg/kg, po administered for 4 weeks relative to control; outline: as §4
[16] = test system: Rattus norvegicus; experiment: Antihyperlipidemic activity in HFD-induced hyperlipidemic Charles Foster rat assessed as decrease in liver triglyceride level at 100 mg/kg, po administered for 4 weeks relative to control; set-up: scale not given: the % may be the effect or the level left; outline: as §3
[17] = test system: Rattus norvegicus; experiment: Antihyperlipidemic activity in HFD-induced hyperlipidemic Charles Foster rat assessed as reactivation of LPL activity at 100 mg/kg, po administered for 4 weeks relative to control
Outline: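 Male Charles Foster rats fed high-fat diet 4 weeks, then diet plus daily dosing 4 weeks. Liver homogenized (10% w/v) in cold 100 mM phosphate buffer pH 7.2; total lipolytic LPL activity read as nmol free fatty acid formed/h/mg protein; pooled data from 6 rats/group, mean ± SD.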

[18] = test system: Rattus norvegicus; experiment: Antihyperlipidemic activity in HFD-induced hyperlipidemic Charles Foster rat assessed as increase in [I125]-LDL catabolism in plasma membrane of liver at 100 mg/kg/day, po administered for 4 weeks
Outline: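 Rats on 8 weeks total of high-fat diet, dosed daily for the last 4 weeks, then sacrificed. Human serum LDL radiolabeled with I125; specific binding to liver plasma membrane preparation measured as receptor-mediated LDL catabolism. Mean ± SD, n = 6.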

[19] = test system: Rattus norvegicus; experiment: Antihyperlipidemic activity in HFD-induced hyperlipidemic Charles Foster rat assessed as decrease in liver total cholesterol level at 100 mg/kg, po administered for 4 weeks relative to control; set-up: scale not given: the % may be the effect or the level left; outline: as §3
[20] = test system: Rattus norvegicus; experiment: Antihyperlipidemic activity in HFD-induced hyperlipidemic Charles Foster rat assessed as decrease in serum phospholipid level at 100 mg/kg, po administered for 4 weeks relative to control; set-up: scale not given: the % may be the effect or the level left; outline: as §4
[21] = test system: Rattus norvegicus; experiment: Antihyperlipidemic activity in HFD-induced hyperlipidemic Charles Foster rat assessed as decrease in plasma VLDL-triglyceride level at 100 mg/kg, po administered for 4 weeks relative to control; set-up: scale not given: the % may be the effect or the level left; outline: as §1
[22] = test system: Rattus norvegicus; experiment: Antihyperlipidemic activity in HFD-induced hyperlipidemic Charles Foster rat assessed as decrease in plasma VLDL-total cholesterol level at 100 mg/kg, po administered for 4 weeks relative to control; set-up: scale not given: the % may be the effect or the level left; outline: as §1
[23] = test system: Rattus norvegicus; experiment: Antihyperlipidemic activity in HFD-induced hyperlipidemic Charles Foster rat assessed as increase in deoxycholic acid excretion in feces at 100 mg/kg/day, po administered for 4 weeks measured after 30 days relative to control; outline: as §2
[24] = test system: Rattus norvegicus; experiment: Antihyperlipidemic activity in Triton WR-1339-induced hyperlipidemic rat assessed as decrease in plasma triglyceride level at 100 mg/kg, po relative to control; set-up: scale not given: the % may be the effect or the level left
Outline: (§5)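 Triton WR-1339 given to rats to induce hyperlipidemia; oral dosing. Plasma TC, PL, TG in mg/dL; PHLA as […]/h/mL plasma. Mean ± SD of six rats; Triton group compared with control, Triton plus dosed group compared with Triton group.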

[25] = test system: Rattus norvegicus; experiment: Antihyperlipidemic activity in Triton WR-1339-induced hyperlipidemic rat assessed as decrease in plasma total cholesterol level at 100 mg/kg, po relative to control; set-up: scale not given: the % may be the effect or the level left; outline: as §5
[26] = test system: Rattus norvegicus; experiment: Antihyperlipidemic activity in Triton WR-1339-induced hyperlipidemic rat assessed as decrease in plasma phospholipid level at 100 mg/kg, po relative to control; set-up: scale not given: the % may be the effect or the level left; outline: as §5
[27] = test system: Rattus norvegicus; experiment: Antihyperlipidemic activity in Triton WR-1339-induced hyperlipidemic rat assessed as increase in LCAT enzyme level at 100 mg/kg, po; outline: as §5
[28] = test system: Rattus norvegicus; experiment: Antihyperlipidemic activity in Triton WR-1339-induced hyperlipidemic rat assessed as increase in PHLA enzyme level at 100 mg/kg, po; outline: as §5

SMILES: CC(C)OC(=O)C(C)(C)Oc1ccc(C(=O)c2ccc(Cl)cc2)cc1 [FENOFIBRATE]
- Activity [1]: 27%
- Activity [2]: 35%
- Activity [3]: 16%
- Activity [4]: 31%
- Activity [5]: 16%
- Activity [6]: 28%
- Activity [7]: 33%
- Activity [8]: 33%
- Activity [9]: 36%
- Activity [10]: 24%
- Activity [11]: 17%
- Activity [12]: 28%
- Activity [13]: 28%
- Activity [14]: 15%
- Activity [15]: 34%
- Activity [16]: 34%
- Activity [17]: 26%
- Activity [18]: 30%
- Activity [19]: 37%
- Activity [20]: 34%
- Activity [21]: 30%
- Activity [22]: 28%
- Activity [23]: 33%

SMILES: CCOC(=O)C(C)(C)Oc1ccc(C(c2cn(C)c3ccccc23)c2cn(C)c3ccccc23)cc1
- Activity [24]: 5%
- Activity [25]: 10%
- Activity [26]: 9%

SMILES: Cc1ccc(C)c(OCCCC(C)(C)C(=O)O)c1 [GEMFIBROZIL]
- Activity [27]: 27 nmol/h/mL
- percent increase [28]: 27%
- Activity [24]: 35%
- Activity [25]: 33%
- Activity [26]: 35%

SMILES: CCOC(=O)COc1ccc(C(c2c[nH]c3ccccc23)c2c[nH]c3ccccc23)cc1
- Activity [24]: 10%
- Activity [25]: 12%
- Activity [26]: 25%

SMILES: CCOC(=O)C(C)Oc1ccc(C(c2c(C)[nH]c3ccccc23)c2c(C)[nH]c3ccccc23)cc1 (stereo not drawn)
- Activity [24]: 8%
- Activity [25]: 9%
- Activity [26]: 5%

SMILES: CCOC(=O)CCCOc1ccc(C(c2c[nH]c3ccccc23)c2c[nH]c3ccccc23)cc1
- Activity [24]: 12%
- Activity [25]: 12%
- Activity [26]: 15%

SMILES: CCOC(=O)C(C)Oc1ccc(C(c2cn(C)c3ccccc23)c2cn(C)c3ccccc23)cc1 (stereo not drawn)
- Activity [24]: 8%
- Activity [25]: 10%
- Activity [26]: 6%

SMILES: CCOC(=O)COc1ccc(C(c2cn(CC)c3ccccc23)c2cn(CC)c3ccccc23)cc1
- Activity [24]: 10%
- Activity [25]: 12%
- Activity [26]: 6%

SMILES: CCOC(=O)C(C)(C)Oc1ccc(C(c2c[nH]c3ccccc23)c2c[nH]c3ccccc23)cc1
- Activity [24]: 6%
- Activity [25]: 9%
- Activity [26]: 9%

SMILES: CCOC(=O)C(C)Oc1ccc(C(c2c(C)n(C)c3ccccc23)c2c(C)n(C)c3ccccc23)cc1 (stereo not drawn)
- Activity [24]: 6%
- Activity [25]: 10%
- Activity [26]: 10%

SMILES: CCOC(=O)COc1ccc(C(c2cn(C)c3ccccc23)c2cn(C)c3ccccc23)cc1
- Activity [24]: 9%
- Activity [25]: 10%
- Activity [26]: 12%

SMILES: CCOC(=O)C(C)(C)Oc1ccc(C(c2cn(CC)c3ccccc23)c2cn(CC)c3ccccc23)cc1
- Activity [24]: 9%
- Activity [25]: 11%
- Activity [26]: 9%
